Rows were chosen to be rich in hits. Some 7.1% of all compounds tested hit in one or more screens of this group.
Lung fibro prol – blocks proliferation of human lung fibroblasts | viability, % at 10 µM | AID 719 | actives 1.1% (n = 85,000) | LL 47 human lung fibroblast viability, ATP luminescence; hits give low values;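 active = viability at or below 50% in the single dose screen; inactive = viability above 50%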;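 also: compound exposure lasted 72 h before the ATP readout; 100% = median luminescence of untreated cell-only wells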
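Test system: LL 47 human lung fibroblasts / Quantity: 1,150 cells in each well / Medium: IMEM growth medium with 15% fetal bovine serum / Incubation: 72 h compound exposure at 37 °C after overnight plating / Detection: CellTiter-Glo luminescence measuring cellular ATP / Read-out: % viability versus median cells-only luminescence / Benchmarks: cell-only wells, no compound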
H69AR inhibit – growth inhibitors of human H69AR lung tumor cells; actives 6% (n = 85,000); viability, % at 10 µM; AID 598; H69AR lung tumor viability, ATP luminescence, 72 h; hits give low values;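 active = viability at or below 40%; inactive = viability above 40%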;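 also: multidrug resistant small cell line overexpressing MRP-1 efflux transporter; 100% = mean luminescence of untreated control wells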
HCT116 PTEN-null – suppresses growth of cells with PTEN deletion. AID 827. viability, % at 10 µM. actives 1.2% (n = 140,000). HCT116 PTEN-null viability, CellTiter-Glo, 60 h; hits give low values;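 active = viability at or below a set limit, 4 SD under the median of all tested compounds, cut at about 3.7% in these data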;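 also: PTEN knockout HCT116 line with beta catenin targeted HCT116 as companion control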
Cav32 inh – blocks human Cav3.2 T-type calcium channel; AID 449739; actives 4% (n = 100,000); B-score at 10 µM; O95180; Cav3.2-expressing cells, Fluo-4 calcium fluorescence FDSS; hits give low values;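 active = single-dose well whose peak fluorescence ratio is a statistical outlier from its plate by either plate-standardised score or position-corrected B-score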
HCT116 bCat-KO – beta-catenin-lacking colon tumor cell growth suppression; HCT116 beta-catenin knockout viability, CellTiter-Glo, 60 h; hits give low values; viability, % at 10 µM; actives 1.5% (n = 140,000); AID 818;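 active = viability at or under a set limit, the compound median less 4 SD, cut at about 6% in these data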;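 also: 0% = Hyamine 1622 control at 20 µM and 100% = untreated cell control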
HUVEC prolif 384 – blocks proliferation of human endothelial cells; HUVEC proliferation, CellTiter-Glo luminescence, 72 h; hits give low values; viability, % at 10 µM (by protocol); actives 1.1% (n = 86,000); AID 648;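 active = viability at or below 30%; inactive = viability above 30%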;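 also: 100% = median luminescence of DMSO-only cell control wells on each plate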
The depositor's hits bear a star; / = not tested or not shown.

SMILES | Lung fibro prol | H69AR inhibit | HCT116 PTEN-null | Cav32 inh | HCT116 bCat-KO | HUVEC prolif 384
Cc1ccc2nc(-c3cccc(N)c3)[nH]c2c1 | 75 | 49 | 66 | 0.056 | 60 | 73
CCOC(=O)C(=CN(CCc1ccccc1)CC(=O)OC)C(=O)OCC | / | / | 99 | 0.86 | 91 | /
COc1ccc(Cl)cc1C(=O)NNC1CC(=O)N(Cc2ccc(Cl)cc2)C1=O (stereo not drawn) | / | / | 98 | / | 93 | /
CCCCn1c2c(c(=N)c3c1CCC3)CCC2 | 79 | 87 | 31 | 0.016 | 18 | 79
CCC1(CC)C(=O)C2=C3C1[C@H](C(=O)OC)C=C(C(=O)OC)C[C@H]3n1c(=O)n(-c3ccccc3)c(=O)n1[C@H]2C (stereo partly drawn) | / | / | / | -0.012 | / | /
CCCN1CCN(C(=S)Nc2ccccc2C(F)(F)F)CC1 | / | / | 89 | / | 79 | /
C=CCSc1nccc(-c2nn(-c3ccc(C)cc3)ccc2=O)n1 | 64 | 21* | 18 | -0.71 | 19 | 59
CNc1ccc(C(O)(C(F)(F)F)C(F)(F)F)cc1C(O)(C(F)(F)F)C(F)(F)F | 97 | 56 | 91 | -7.1* | 100 | 90
O=C(Nc1ccc2oc(-c3ccccc3Cl)nc2c1)c1cncc(Br)c1 | 66 | 18* | 66 | -0.43 | 75 | 17*
Cc1ccc(OC(F)F)c(NC(=O)Nc2cccc(C(F)(F)F)c2)c1 | 35* | 2.4* | 17 | 0.055 | 23 | 43
Cc1ccc(F)cc1NC(=O)c1ccc(NS(=O)(=O)c2ccc(Br)s2)cc1 | / | / | 92 | / | 85 | /
CCOc1ccccc1N1CCN(c2nc3ccccc3nc2C(C#N)C(=O)OC)CC1 (stereo not drawn) | / | / | 66 | -7.6* | 71 | /
Cc1cc(C(F)(F)F)nc(NCc2ccc(F)cc2)n1 | 98 | 101 | 81 | -5.4* | 74 | 96
O=C(N/N=C\C=C\c1ccco1)c1cc(-c2ccc3ccccc3c2)n[nH]1 | / | / | 3.6* | / | 7 | /
C1CCN(c2nc(N3CCCC3)nc(N3CCNCC3)n2)C1 | 86 | 6.0* | 51 | 0.41 | 62 | 90
Cc1ccc(NC(=O)CC(C(=O)O)c2ccccc2)cc1 (stereo not drawn) | / | / | 107 | / | 101 | /
CCOC(=O)N1CCC(Nc2ncnc3c2cnn3-c2ccccc2)CC1 | 99 | 28* | 92 | -3.6 | 93 | 93
O=C(NCc1ccco1)c1ccc(Cn2c(=O)c3ccccc3n(Cc3cccc(Cl)c3)c2=O)cc1 | 68 | 31* | 63 | 0.12 | 61 | 62
CCCc1cc2c(OC(=O)CC)c(-c3ccc(C(=O)OCC)o3)c(=O)oc2cc1OC | / | / | 92 | / | 92 | /
COc1ccc(-c2nc(C#N)c(NCCCN3CCOCC3)o2)cc1 | / | / | 100 | / | 95 | /
S=c1[nH]ncn1/N=C/c1cccc(Oc2ccccc2)c1 | 100 | 1.7* | 107 | -0.18 | 107 | 81
CC(C)CN(CC(C)C)S(=O)(=O)c1cc([N+](=O)[O-])ccc1N1CCCCCC1 | / | / | 71 | -5.2* | 63 | /
Cn1c(=O)[nH]c(=O)c2[nH]c(N(Cc3ccccc3)Cc3ccccc3)nc21 | 87 | 55 | 69 | -0.89 | 62 | 79
CCc1ccc(-c2nn(-c3cc(Cl)ccc3[N+](=O)[O-])c(=O)c3ccccc23)cc1 | / | / | 88 | -3.6* | 94 | /
O=C1CN(C(=O)COC(=O)c2cccc(S(=O)(=O)NCc3ccccc3)c2)c2ccccc2N1 | 111 | 98 | 86 | -6* | 89 | 90
SMILES | Lung fibro prol | H69AR inhibit | HCT116 PTEN-null | Cav32 inh | HCT116 bCat-KO | HUVEC prolif 384
COc1ccc(S(=O)(=O)NCC(=O)O)cc1C(=O)NC1CCCCC1 | / | / | 109 | / | 97 | /
CCC(Sc1nc2n[nH]c(C)c2c(=N)n1-c1cc(Cl)ccc1C)C(=O)N1CCOCC1 (stereo not drawn) | 83 | 16* | 74 | 0.44 | 80 | 85
O=C(Nc1nnc(-c2ccc(Cl)cc2)o1)Nc1ccccc1Cl | 111 | 83 | / | -1.1 | 92 | 89
O=C(Nc1ccc2nc3n(c(=O)c2c1)CCCC3)c1cc([N+](=O)[O-])ccc1F | / | / | 10 | / | 2.5* | /
Cc1ccc(S(=O)(=O)NC2CCCc3ccccc32)cc1C (stereo not drawn) | 96 | 104 | 89 | -4.2* | 89 | 99
Cc1[nH]n2c(=O)c3c(nc2c1-c1ccc(Cl)cc1)CCC3 | 73 | 26* | 16 | 0.25 | 15 | 45
O=C(CSc1nnc(-c2cccnc2)o1)Oc1ccccc1 | / | / | 100 | -0.62 | 105 | /
CCOc1ccc(/C(O)=C2/C(=O)C(=O)N(CC3CCCO3)C2c2cccs2)cc1 (stereo not drawn) | / | / | 97 | / | 80 | /
COCCn1c(C)cc(C(=O)COC(=O)c2c(C)nn(Cc3ccccc3)c2C)c1C | 113 | 88 | 77 | -5.9* | 94 | 93
CCOCc1cnc(C)nc1NCC(=O)c1c(C)n(C)c2ccc(OC)cc12 | 96 | 34* | 91 | 1.4 | 94 | 61
O=S(=O)(/N=C(\Sc1ccc(Cl)cc1)c1ccccc1)c1ccccc1 | 73 | 39* | 68 | 0.12 | 43 | 61
CC(C)Cn1cc(C(=O)N2CCN(c3ccccn3)CC2)c2c3ccccc3n(C)c2c1=O | 93 | 38* | 59 | -1.9 | 51 | 70
N#C/C(=C(/O)COC(=O)Cc1c[nH]c2ccccc12)c1nc2ccccc2[nH]1 | 93 | 61 | 94 | -7* | 95 | 89
O=C(Nc1nnc(CCS(=O)(=O)c2ccc3ccccc3c2)s1)c1ccc([N+](=O)[O-])cc1 | / | / | 100 | / | 100 | /
CC(C)C(C(=O)Nc1ccc(S(=O)(=O)N2CCOCC2)cc1)N1C(=O)c2ccccc2C1=O (stereo not drawn) | 103 | 98 | 108 | 0.13 | 91 | 90
COC(=O)/C(=C\Nc1ccc(Cl)cc1Cl)NC(=O)c1ccccc1 | 85 | 70 | 56 | -0.74 | 68 | 51
COc1ccc(OCC(=O)N2CCN(C(=O)COc3ccc(Br)cc3)CC2)cc1 | 100 | 28* | 81 | -0.034 | 85 | 82
O=C(NNC(=O)c1cccnc1SCc1cccc([N+](=O)[O-])c1)c1ccc(F)cc1 | / | / | 32 | / | 41 | /
CCc1ccc(OCC(=O)NC(NC(=S)Nc2ccccc2)C(Cl)(Cl)Cl)cc1 (stereo not drawn) | / | / | 8 | / | 2.4* | /
CN(c1ccccc1)c1ccc(/C=N/N2CCOCC2)cc1 | / | / | 93 | / | 80 | /
O=C(CSCC(=O)N1CCCCC1)Nc1nc(-c2ccc(Cl)s2)cs1 | 99 | 81 | 84 | -5.2* | 91 | 100
CC(C)c1ccc(NC(=O)Cn2cccc2C2=NC(c3ccccc3)CO2)cc1 (stereo not drawn) | / | / | 81 | / | 78 | /
Cc1nc2ccccc2c(=O)n1NC(=O)c1c(O)c2c(n(CC(C)C)c1=O)CCCC2 | 101 | 73 | 77 | -11* | 74 | 109
Cc1cc(C)nc(NS(=O)(=O)c2ccc(NC(=O)C3(c4ccc([N+](=O)[O-])cc4)CCCC3)cc2)n1 | / | / | 95 | / | 92 | /
Cc1ccc(-c2nc3ccccn3c2NCc2ccc3c(c2)OCO3)cc1 | 93 | 77 | 72 | -4.4* | 81 | 78
